Cneo AK release – Cryptococcus neoformans lysis via adenylate kinase release. C. neoformans lysis, adenylate kinase release luminescence, 4 h; normalised: neutral wells 0, clomiphene wells 100. lysis activity, % at 15 µM. 360,000 compounds, 0.2% hits;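 active = mean lysis activity across replicates of at least 80%, whatever share of replicates individually reach that level; inactive = mean lysis activity below 80%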
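Material: C. neoformans cells; Schedule: 4 h static compound exposure, 37 °C, read 1 h post-reagent; Measured by: adenylate kinase release luminescence; Read-out: signal increase indicating cell lysis; Controls: Clomiphene as positive lysis control.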
HIV Env fusion – blocks HIV Env-driven cell-cell fusion; inhibition, % at 12.3 µM; 360,000 compounds, 1.1% hits; HeLa-JRFL Env/CEM21 cell fusion, luciferase; AID 651610;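 active = mean replicate inhibition score of at least 50 and every replicate individually at or above 50; inconclusive = only one of the two criteria met; inactive = mean below 50 and not all replicates reaching 50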;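 also: 0% = plate neutral controls and 100% = maraviroc near 300 nM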
Wnt act – Wnt/beta-catenin pathway activation; Wnt/beta-catenin reporter cell assay, activator, plate reader; activation, % at 9.35 µM; 300,000 compounds, 1.2% hits; in the data active = activation above about 30%, passing the limit was not always enough; inconclusive = no clear call, values can overlap the other calls;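 also: 0% = neutral control wells and 100% = positive control wells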
ERAP1 HTS inh – blocks human ERAP1 aminopeptidase activity; Q9NZ08; recombinant ERAP1, Leu-AMC fluorescence, 60 min; inhibition, % at 10.7 µM; 340,000 compounds, 0.15% hits; AID 652197;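 active = mean replicate inhibition of at least 30%, or all replicates individually reaching that 30% level; inactive = mean below 30% and not every replicate reaching it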;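 also: 0% = neutral control wells and 100% = L-leucinethiol positive control wells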
esBAF inh – blocks esBAF chromatin remodeling in mouse ES cells | Bmi1-luciferase knock-in reporter, 24 h; 100% = twice the neutral-well signal | reporter increase, % at 12.5 µM | 350,000 compounds, 2% hits | AID 602393; in the data active = activation above about 40%; inconclusive = no clear call, values can overlap the other calls;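 also: 0% = median of the plate's neutral control wells and 100% = double that signal; a rise in the Bmi1 reporter signal indicates esBAF inhibition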
MITF act – increases MITF-driven TRPM1 promoter luciferase signal | SK-MEL-5 TRPM1-promoter luciferase, 24 h; % of positive control, neutral wells = 0 | activation, % at 12.5 µM | 300,000 compounds, 0.75% hits | AID 588334;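 active = mean activation of at least 80% with every replicate also reaching 80%; inconclusive = mean reaches 80% but some replicate falls short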;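 also: 0% = neutral control wells and 100% = parthenolide positive control wells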
Ring1 derepress – de-represses Ring1 in mouse ESCs, confirming esBAF inhibition; shares compounds with esBAF inh; mouse ESC E14, Ring1 mRNA RT-qPCR fold change; fold change at 33 µM; 550 tested, under 10 active; AID 743176;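 active = Ring1 gene expression raised more than 2-fold over untreated cells in both replicates at either tested dose; inconclusive = only one replicate above 2-fold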;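 also: Ring1 transcript normalised to actin housekeeping signal by TaqMan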
esBAF Fgf4 qPCR – esBAF inhibition confirmed by Fgf4 repression. shares compounds with esBAF inh. mouse ESC E14, Fgf4 mRNA qPCR fold change; hits give low values. Fgf4 expression fold change at 33 µM. 550 compounds, 4% hits;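 active = Fgf4 expression under 0.8 fold of control in both repeat measurements at one or both tested doses; inconclusive = under 0.8 fold in just a single repeat measurement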;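 also: Fgf4 transcript normalised to actin in duplex TaqMan qPCR; cells exposed to compound for 24 h before lysis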
esBAF Bmi1 qPCR – confirmation of esBAF inhibitors: Bmi1 de-repression in mouse ESCs. shares compounds with esBAF inh. mouse ESE14 ES cells, Bmi1 mRNA qPCR fold; hits give high values. fold change at 33 µM. 550 tested, under 10 active. AID 743180;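 active = Bmi1 expression fold change above 6 at either tested concentration, seen in replicate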;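 also: higher fold means more Bmi1 de-repression and stronger esBAF inhibition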
A549 cytotox – kills or reduces viability of A549 cells; shares compounds with esBAF inh; A549 cytotoxicity, plate reader; cell viability change % (negative = cytotoxic), % at 25 µM, hits read low; 550 tested, under 10 active; AID 743188; call rule not given here
HepG2 cytotox SP – kills or reduces viability of HepG2 cells; shares compounds with esBAF inh; HepG2 cytotoxicity, plate reader; hits give low values; activity change, negative = inhibition, % at 25 µM; 550 compounds, 4% hits; AID 743189; in the data active = activity change below about -50%
HEK293 tox SP – cytotoxicity in HEK293 cells | activity change, negative = inhibition, % at 25 µM, hits read low | plate reader | 550 compounds, 3% hits | shares compounds with esBAF inh; in the data active = activity change below about -38%, passing the limit was not always enough
* hit, by the source's call; i = inactive; ? = inconclusive; . = not tested or not shown; [ ] = remark or other dose. Only some compounds are listed: those with a hit (about 3.5% of all), similar ones and a draw of the others.

SMILES	Cneo AK release	HIV Env fusion	Wnt act	ERAP1 HTS inh	esBAF inh	MITF act	Ring1 derepress	esBAF Fgf4 qPCR	esBAF Bmi1 qPCR	A549 cytotox	HepG2 cytotox SP	HEK293 tox SP
Cn1c(=O)cc(SCC(=O)NCCC2=CCCCC2)c2ccc(Cl)cc21	.	.	.	.	.	5	.	.	.	.	.	.
CN(C)c1ccc(C=C2C=Cc3ccccc32)cc1	0	i	0	-1	-11	35	.	.	.	.	.	.
COc1cccc(-c2noc(C3CCCN(C(=O)CC(C)(C)C)C3)n2)c1 (stereo unspecified)	.	11	2	0	83*	18	1.2	1	1.8	0	-25	-7
c1ccc(Oc2cc(-c3ccccc3)ncn2)cc1	1	.	.	.	77*	.	1.3	?	1.8	-5	-15	-2
CC(C)Cc1cc(C(=O)Nc2ccc(Br)cc2)no1	.	-11	37*	-2	69*	111*	0.92	0.96	1.7	0	29	-19
Cc1ccc(C)c(OCc2nc3ccccc3[nH]2)c1	11	-29	46*	8	66*	69	1.4	1	1.6	-1	-34	-12
C[C@@H]1CCCCO[C@H](CN(C)C(=O)NC2CCCCC2)[C@H](C)CN([C@@H](C)CO)C(=O)c2cc(NC(=O)Nc3ccccc3)ccc2O1	3	17[16.7 µM]	.	0	5	.	.	.	.	.	.	.
O=C(O)c1ccc2c(c1)C(=O)N(CCc1c[nH]c3ccccc13)C2=O	0	-16	16	-2	47*	63	1.2	0.98	1.5	-2	-3	3
COc1ccc(SCCN2CC[C@@H](C)CCC2=O)cc1	1	-71	4	2	36	58	.	.	.	.	.	.
COc1ccc(S(=O)(=O)Nc2cccc3c2O[C@@H](CN(C)C(=O)Nc2ccc(C(F)(F)F)cc2)[C@H](C)CN([C@H](C)CO)C3=O)cc1	-2	24[16.7 µM]	.	-2	-1	.	.	.	.	.	.	.

Assay outcomes (PubChem)
